Measured values as given in ChEMBL document CHEMBL4513216, “Probing the Open Global Health Chemical Diversity Library for Multistage-Active Starting Points for Next-Generation Antimalarials” (ACS Infect Dis, 2020).

Test: Toxicity liver stage against HepG2, at 10uM
Type: cell-based
Design: test concentration 10 uM, cell line HepG2-A16-CD81EGFP
Details: human, HepG2-A16-CD81EGFP cells; read-out: INHIBITION
Method in brief: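 Uninfected HepG2-A16-CD81EGFP cells, 3 × 10^3 per well, 1536-well, plated on prespotted compound at 10 μM final, parasite-free screening media added to match infected plates; puromycin 10 μM positive, DMSO 0.5% negative; run in parallel with 48 h PbLuc assay at 37 °C, 5% CO2; viability by CellTiter-Glo luminescence, normalized to controls.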

Q: For `CCc1nnc(C(C)N2CCc3cncnc3C2)o1` (stereo not drawn), which cytotoxicity at 10 µM is on record?
A: 7.49%

Q: With `CCn1ccc(-c2cc(C(=O)O)n3ncc(Cl)c3n2)n1` as the molecule, how does the cytotoxicity at 10 µM read?
A: -3.05%

Q: Which cytotoxicity at 10 µM does the source give for `CN(C)S(=O)(=O)c1ccc(=O)n(CC2CCCCO2)c1` (stereo not drawn) here?
A: -8.58%

Q: For `CCOC(=O)CNC(=O)c1scnc1C`, which cytotoxicity at 10 µM is on record?
A: 5.35%

Q: Which cytotoxicity at 10 µM does the source give for `COc1ccc(-c2cc(N)ccn2)c(OC)c1OC` here?
A: 11.4%

Q: For `CSCc1noc(Cn2ncn3cccc3c2=O)n1`, which cytotoxicity at 10 µM is on record?
A: 4.44%

Q: Which cytotoxicity at 10 µM does the source give for `CC(C)c1nn(C)cc1CNC1CCOc2ccccc21` (stereo not drawn) here?
A: 0.923%

Q: For `CC(C)c1ncc2c(n1)CN(CC(=O)Nc1ccc(Cl)cn1)CC2`, which cytotoxicity at 10 µM is on record?
A: -1.4%

Q: Which cytotoxicity at 10 µM does the source give for `Fc1cnc(N2CCCC3(CN(Cc4cccs4)CCO3)C2)nc1` (stereo not drawn) here?
A: 7.37%

Q: Which cytotoxicity at 10 µM does the source give for `O=C(NCC1CC1)[C@@H]1C[C@@H]2CCN(Cc3ccccc3)C[C@H]2O1` here?
A: 4.21%

Q: With `Cc1ccccc1OCCC(=O)N1CCc2nc(C)n(C)c(=O)c2CC1` as the molecule, how does the cytotoxicity at 10 µM read?
A: -0.852%

Q: With `COc1ccc(C[C@H]2CN(Cc3ccoc3)CC[C@@H]2OC)cc1` as the molecule, how does the cytotoxicity at 10 µM read?
A: 2.51%

Q: For `O=C(CN1CCOC1=O)N1CC[C@@H](c2ccc3ccccc3c2)[C@H](O)C1`, which cytotoxicity at 10 µM is on record?
A: 0.562%

Q: With `O=C(COc1cccc2c1CCC2=O)NCc1ccccc1Cl` as the molecule, how does the cytotoxicity at 10 µM read?
A: -3.46%

Q: For `CC(=O)c1cccc(NC(=O)c2cnc(N3CCN(C)CC3)nc2C)c1`, which cytotoxicity at 10 µM is on record?
A: 4.28%

Q: With `Cc1cccc(OCC(O)CN2CCC(c3ccn[nH]3)CC2)c1` (stereo not drawn) as the molecule, how does the cytotoxicity at 10 µM read?
A: -3.6%

Q: With `O=C(NCCN1CCOCC1)c1ccc(-c2ccccc2)[nH]c1=O` as the molecule, how does the cytotoxicity at 10 µM read?
A: 1.58%

Q: For `O=C(Cc1ccsc1)N1CCC(c2n[nH]c3nccnc23)CC1`, which cytotoxicity at 10 µM is on record?
A: -10.6%

Q: With `COC(=O)c1ccc(CNCc2ccn(C)n2)cc1` as the molecule, how does the cytotoxicity at 10 µM read?
A: -2.64%

Q: For `COc1ccccc1OCC(=O)n1nc(C)c(C)c1C`, which cytotoxicity at 10 µM is on record?
A: -5.01%

Q: For `CCN(Cc1cccc(NC(=O)COC)c1)C(C)=O`, which cytotoxicity at 10 µM is on record?
A: -125%

Q: Which cytotoxicity at 10 µM does the source give for `CN(C)c1cccc(C(=O)Nc2ccn(CCc3ccncc3)n2)c1` here?
A: 0.209%

Q: With `CC1(C(N)=O)CN(S(=O)(=O)c2cccc(F)c2)CCO1` (stereo not drawn) as the molecule, how does the cytotoxicity at 10 µM read?
A: 6.73%

Q: For `O=C(NC1CCOC1)c1cccc(S(=O)(=O)NCCCc2ncc[nH]2)c1` (stereo not drawn), which cytotoxicity at 10 µM is on record?
A: -2.26%

Q: Which cytotoxicity at 10 µM does the source give for `CCOCCn1c(=O)n(Cc2ccccc2F)c2cc(C(=O)O)cnc21` here?
A: -6.46%

Q: With `O=C1OCCN1CCS(=O)(=O)c1cccc(Cl)c1` as the molecule, how does the cytotoxicity at 10 µM read?
A: -0.82%

Q: With `CC(C)c1cc(NC(=O)CN2CCNC(=O)C2)on1` as the molecule, how does the cytotoxicity at 10 µM read?
A: -11.6%

Q: Which cytotoxicity at 10 µM does the source give for `CCN1CC[C@@]2(C(=O)Nc3ccccc3)CCN(S(C)(=O)=O)CC[C@@H]12` here?
A: 7.14%

Q: Which cytotoxicity at 10 µM does the source give for `CN1CCOC(C(=O)Nc2nnc(Cc3ccc(F)cc3)[nH]2)C1` (stereo not drawn) here?
A: -4.95%

Q: For `CCOCC1CN(C(=O)c2cscn2)Cc2cnn(CC3CC3)c21` (stereo not drawn), which cytotoxicity at 10 µM is on record?
A: -69.4%

Q: With `COC(=O)CCCC(=O)N(C)CC1Cc2ccccc2CN1C` (stereo not drawn) as the molecule, how does the cytotoxicity at 10 µM read?
A: -12.4%

Q: Which cytotoxicity at 10 µM does the source give for `O=C(Nc1cccnc1)NC1(c2cccc(F)c2)CC1` here?
A: 1.41%

Q: Which cytotoxicity at 10 µM does the source give for `CN(CCc1ccc2c(c1)CCO2)C1CCS(=O)(=O)CC1` here?
A: -7.94%

Q: Which cytotoxicity at 10 µM does the source give for `Fc1ccc2[nH]c(CO[C@H]3CN(CC4CC4)C[C@H]3F)nc2c1` here?
A: -2.74%

Q: Which cytotoxicity at 10 µM does the source give for `CC(C)NC(=O)C1(Cc2ccccc2-c2cccs2)CCNC1` (stereo not drawn) here?
A: -42%

Q: Which cytotoxicity at 10 µM does the source give for `Cn1nccc1-c1cc(C2CCN(S(C)(=O)=O)CC2)ccn1` here?
A: -28.2%

Q: With `O=C1COC2(CCN(C(=O)c3cnccn3)CC2)CN1CC1CC1` as the molecule, how does the cytotoxicity at 10 µM read?
A: -16%

Q: For `Cc1cccc(-n2ncc3c2CCCC3NCc2cnn(C)c2C)c1C` (stereo not drawn), which cytotoxicity at 10 µM is on record?
A: 13.8%

Q: With `Cc1nnn2c1COCC(CNC(=O)c1ccc3[nH]ccc3c1)C2` (stereo not drawn) as the molecule, how does the cytotoxicity at 10 µM read?
A: -10.7%

Q: For `COc1ccc(C2Nc3cc(Cl)ccc3C3=NCCN32)cc1CO` (stereo not drawn), which cytotoxicity at 10 µM is on record?
A: -19.3%

Q: For `CN1CCC(CCNC(=O)N2CCN(Cc3ccon3)CC2)CC1`, which cytotoxicity at 10 µM is on record?
A: -6.49%

Q: Which cytotoxicity at 10 µM does the source give for `CC(C)NC(=O)CN(C)CC(=O)Nc1ccnn1C(C)C1CC1` (stereo not drawn) here?
A: -6%

Q: Which cytotoxicity at 10 µM does the source give for `CC(NCCCN1CCCC1=O)c1ccc(F)cc1N(C)C` (stereo not drawn) here?
A: -2.78%

Q: Which cytotoxicity at 10 µM does the source give for `CC(=O)N[C@@H](CC(C)C)C(=O)N1CCC(n2cc(CO)nn2)CC1` here?
A: 9.56%

Q: For `Cc1ccccc1C(=O)N1C[C@@H]2C(CN(C)CCc3ccccn3)[C@@H]2C1` (stereo partly drawn), which cytotoxicity at 10 µM is on record?
A: -54.9%

Q: For `Cc1nc(Nc2nnc(C)s2)cc(C2CCCN2c2ccncc2)n1` (stereo not drawn), which cytotoxicity at 10 µM is on record?
A: -9.99%

Q: Which cytotoxicity at 10 µM does the source give for `Cc1cc(C)c2c(NCCC34CCCN3CCC4)ncnc2n1` here?
A: -2.43%

Q: For `CC(NC(=O)NCCCN(C(C)C)S(C)(=O)=O)c1ccncc1` (stereo not drawn), which cytotoxicity at 10 µM is on record?
A: -14.9%

Q: With `O=C(c1ccncc1F)N1C[C@@H]2OCCN(CC3CC3)[C@@H]2C1` as the molecule, how does the cytotoxicity at 10 µM read?
A: -141%

Q: Which cytotoxicity at 10 µM does the source give for `CC(NC(=O)CNC(=O)OC(C)(C)C)c1ccc(Cl)s1` (stereo not drawn) here?
A: 2.99%

Q: With `CC(C)(C)Oc1ccc(C(=O)N2CCOCC2c2ncon2)cc1` (stereo not drawn) as the molecule, how does the cytotoxicity at 10 µM read?
A: -0.968%

Q: With `COCC(=O)NCc1cc(=O)n2c(n1)CN(CC1CC1)CCC2` as the molecule, how does the cytotoxicity at 10 µM read?
A: -88.5%

Q: With `COC(=O)c1sc2cccc(F)c2c1CNC(=O)C1CCOC1` (stereo not drawn) as the molecule, how does the cytotoxicity at 10 µM read?
A: 8.97%

Q: For `N#Cc1c(CN2CCCC2Cn2cncn2)cn2ccccc12` (stereo not drawn), which cytotoxicity at 10 µM is on record?
A: -2.49%

Q: With `Fc1ccc(CN2CCC3(CCN(Cc4nccs4)CC3)C2)cc1` as the molecule, how does the cytotoxicity at 10 µM read?
A: 5.04%

Q: Which cytotoxicity at 10 µM does the source give for `O=C(NCc1ccccc1)N1CCn2c(Cn3cccn3)cnc2C1` here?
A: -71%

Q: Which cytotoxicity at 10 µM does the source give for `CCOc1ccc(C(=O)N2CCCCC2Cn2nc(C)cc2C)cn1` (stereo not drawn) here?
A: 6.6%

Q: For `Nc1cc(N2CCCC(Cc3ccc(F)cc3F)(C(=O)O)C2)ncn1` (stereo not drawn), which cytotoxicity at 10 µM is on record?
A: 10.6%

Q: For `COCCN1CCC2(CCN(Cc3ccc(OC)cc3)CC2)C1=O`, which cytotoxicity at 10 µM is on record?
A: 2.88%

Q: For `Cc1noc(C)c1CN1C[C@H]2CC[C@@H](C1)N(Cc1cc(F)cc(F)c1)C2`, which cytotoxicity at 10 µM is on record?
A: -11.9%

Q: For `Cc1c(C(=O)O)cnn1-c1ccc(-c2nc(C(C)C)no2)cn1`, which cytotoxicity at 10 µM is on record?
A: -3.42%

Q: For `COC(=O)c1sccc1S(=O)(=O)N1CCC(Oc2cnccn2)CC1`, which cytotoxicity at 10 µM is on record?
A: 9.32%

Q: For `CS(=O)(=O)NC1CCCN(C(=O)COCc2ccccc2)C1` (stereo not drawn), which cytotoxicity at 10 µM is on record?
A: -5.28%

Q: Which cytotoxicity at 10 µM does the source give for `CC(Cn1cccn1)NC(=O)NCc1ccc(C(N)=O)cc1` (stereo not drawn) here?
A: -3.2%

Q: For `O=C1N(Cc2ccncc2)CCC12CCCNC2` (stereo not drawn), which cytotoxicity at 10 µM is on record?
A: 4.26%

Q: For `O=C(CN1CCCCC1Cn1cncn1)NCCc1ccc(F)cc1` (stereo not drawn), which cytotoxicity at 10 µM is on record?
A: -1.65%

Q: With `CC(C)(C)c1cnc(CN2CCC(CO)CC2)o1` as the molecule, how does the cytotoxicity at 10 µM read?
A: -5.6%

Q: With `CCc1ccc2c(c1)C(CCNC(=O)CCc1ccsc1)C(=O)N2` (stereo not drawn) as the molecule, how does the cytotoxicity at 10 µM read?
A: -41.5%

Q: Which cytotoxicity at 10 µM does the source give for `NC(=O)C1CCN(C(=O)Cn2nc(-c3ccccc3)oc2=O)C1` (stereo not drawn) here?
A: -13%

Q: For `CN(CC(N)=O)C(=O)C1Cc2cc(Cl)ccc2O1` (stereo not drawn), which cytotoxicity at 10 µM is on record?
A: 2.93%

Q: For `CC(=O)Nc1ccc(OCc2noc(C(=O)N3CCCCCC3)n2)cc1`, which cytotoxicity at 10 µM is on record?
A: -23%

Q: Which cytotoxicity at 10 µM does the source give for `COc1cc(CN(C)C(=O)Nc2cc(C)on2)ccc1SC` here?
A: -10.7%

Q: For `CC(C)n1cc(C(=O)NC2CCS(=O)(=O)C2)c2ccccc2c1=O` (stereo not drawn), which cytotoxicity at 10 µM is on record?
A: 1.85%

Q: For `Cc1nc(Nc2nccs2)cc(C2CCCN2)n1` (stereo not drawn), which cytotoxicity at 10 µM is on record?
A: 63%

Q: With `c1cnnc(N2CCCC2CNCc2ccsc2)c1` (stereo not drawn) as the molecule, how does the cytotoxicity at 10 µM read?
A: -8.9%

Q: For `CN(C)C(=O)Cc1ccccc1NCc1noc(-c2ccccc2)n1`, which cytotoxicity at 10 µM is on record?
A: 6.95%

Q: For `O=C(NCCc1cc2nc(-c3ccncc3)ccn2n1)C1CC1`, which cytotoxicity at 10 µM is on record?
A: 5.82%

Q: Which cytotoxicity at 10 µM does the source give for `COc1ccc(CN2CCC3(CC2)CCN(CC(=O)N(C)C)C3=O)cc1` here?
A: -0.449%

Q: With `Cc1ncnc2c1CCN(c1cc(C(F)(F)F)ncn1)CC2` as the molecule, how does the cytotoxicity at 10 µM read?
A: -2.96%

Q: With `COc1ccc(-c2ccc(C(=O)N3CCOCC3CC(N)=O)o2)cc1` (stereo not drawn) as the molecule, how does the cytotoxicity at 10 µM read?
A: 3.16%

Q: For `CN(C)CC(=O)N1CCc2sc(C(=O)NCC3CC3)cc21`, which cytotoxicity at 10 µM is on record?
A: 1.68%

Q: For `Cc1cc(NCc2cc(C)oc2C(F)(F)F)n2nc(C)cc2n1`, which cytotoxicity at 10 µM is on record?
A: 49.1%

Q: Which cytotoxicity at 10 µM does the source give for `CC(C)C(=O)N1CCCC12CCN(C(=O)c1ccno1)C2` (stereo not drawn) here?
A: 7.49%
